High-throughput results (PubChem BioAssay)
In the library only some 4.1% were active in any assay of this set; here they are far more common.
KCNK3 block: human KCNK3 channel inhibitors, primary screen, CHO cells, FluxOR thallium flux, B-score; Potassium channel subfamily K member 3 (Homo sapiens), O14649; FluxOR fluorescence; stronger effect = lower value; B-score at 10 µM; hit rate 0.84% among 340,000; AID 602410, 2012;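 active = B-score under library mean minus 4 SD, starting fluorescence ratio at most library mean plus 5 SD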;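 also: more negative B-score means stronger inhibition of thallium flux through KCNK3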
KCC2 mod: KCC2 cotransporter modulators, thallium flux, primary screen, cell-based, HEK293 KCC2, FluoZin-2 fluorescence, MLSMR; Solute carrier family 12 member 5 (Homo sapiens), Q9H2X9; KCC2 cells, thallium flux FluoZin-2 fluorescence; B-score of Tl+ flux slope (higher = more flux/activation; lower = inhibition) at 10 µM; hit rate 2.2% among 190,000;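 active = thallium flux slope and its plate-corrected score both differing from the plate sample mean at a set confidence after two filtering rounds, in either direction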;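 also: slope of fluorescence scaled to starting intensity during 10 to 20 s after thallium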
KCNQ1 act: potentiators or activators of KCNQ1 channel, primary screen, cell-based, thallium flux, high-throughput | hit rate 0.35% among 310,000 | B-score at 10 µM | AID 2648, 2010 | CHO-K1 KCNQ1, thallium flux FluxOR fluorescence; stronger effect = higher value | Potassium voltage-gated channel subfamily KQT member 1 (Homo sapiens), P51787;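 active = fluorescence ratio B-score, a plate-corrected score, at least three library SD, with initial intensity B-score within 5 SD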
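Assay system: CHO-K1 cells stably expressing KCNQ1. Medium: assay buffer for compound exposure, DMSO matched across wells. Timing: 37 °C overnight plating, 90-min dark dye load, 20-min compound pretreatment. Signal: kinetic FluxOR fluorescence, 10 s baseline plus 110 s post-stimulus.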
hERG rescue: hERG rescue from dofetilide block, primary screen, cell-based, CHO-hERG, FluxOR thallium flux, dofetilide IC70. Voltage-gated inwardly rectifying potassium channel KCNH2 (Homo sapiens), Q12809. dofetilide IC70 present. activation (rescue from dofetilide block), less the hit threshold, % at 10 µM. hit rate 0.51% among 310,000. AID 1511, 2009;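 active = activation above the mean of controls blocked by dofetilide plus 5 SD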;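 also: thallium influx through hERG after potassium depolarization seen as dye fluorescence rise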
KCNQ1 block: inhibitors of human KCNQ1 channel, primary screen, cell-based, thallium flux, high-throughput; hit rate 1.3% among 310,000; CHO-K1 KCNQ1, FluxOR thallium flux fluorescence; stronger effect = higher value; Potassium voltage-gated channel subfamily KQT member 1 (Homo sapiens), P51787; B-score at 10 µM;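 active = compounds whose thallium flux B-score, printed positive for inhibition, exceeds three library SD while starting fluorescence stays within three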;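 also: channel opened by potassium depolarization with thallium stimulus after 20 min compound exposure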
KCNK9 inh: KCNK9 potassium channel inhibitors, primary screen, HEK293 cells, thallium flux; hit rate 1.2% among 310,000; Potassium channel subfamily K member 9 (Homo sapiens), Q9NPC2; B-score at 10 µM; FluxOR thallium flux fluorescence; stronger effect = lower value;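 active = ratio B-score over 3 SD below the library mean, with starting fluorescence within 5 SD of its mean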;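 also: negative B-score means less thallium flux so channel inhibition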
Target sequence (Q9NPC2 whole entry, looked up): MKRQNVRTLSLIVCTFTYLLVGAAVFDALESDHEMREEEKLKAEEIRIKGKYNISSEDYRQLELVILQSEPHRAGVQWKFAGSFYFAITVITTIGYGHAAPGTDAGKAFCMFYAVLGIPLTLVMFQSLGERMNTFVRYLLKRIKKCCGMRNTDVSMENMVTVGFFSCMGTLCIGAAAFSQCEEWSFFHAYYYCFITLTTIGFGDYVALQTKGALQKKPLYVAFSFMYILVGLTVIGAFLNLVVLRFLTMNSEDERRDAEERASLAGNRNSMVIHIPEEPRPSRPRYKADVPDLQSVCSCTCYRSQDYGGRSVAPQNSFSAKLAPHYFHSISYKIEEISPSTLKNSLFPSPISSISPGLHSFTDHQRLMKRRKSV
* hit, by the source's call.

Screening Oc1ccc(N=Nc2nc(-c3ccccc3)c(-c3ccccc3)[nH]2)cc1 returned KCNK3 block inactive, KCC2 mod -1.3, KCNQ1 act inactive, hERG rescue -22, KCNQ1 block inactive and KCNK9 inh -7.4*.
Screening Cn1cccc1/C=N/n1c(-c2ccc(Cl)cc2Cl)n[nH]c1=S returned KCNK3 block inactive, KCNQ1 act 8*, hERG rescue -5, KCNQ1 block inactive and KCNK9 inh inactive.
For Cc1cc(C)c2oc(-c3ccc(Cl)c(NC(=O)c4ccc(C#N)cc4F)c3)nc2c1 the results were KCNK3 block inactive, KCC2 mod 0.71, KCNQ1 act inactive, hERG rescue -2, KCNQ1 block inactive and KCNK9 inh inactive.
`CC(Sc1n[nH]c(N)n1)C(=O)NC1CCCCC1C` (centres undefined) gave KCNK3 block inactive, KCNQ1 act 8*, hERG rescue -8, KCNQ1 block inactive and KCNK9 inh inactive.
For Nc1ccc(C23CC4CC(CC(CO)(C4)C2)C3)cc1 the results were KCNK3 block inactive, KCC2 mod -1.2, KCNQ1 act inactive, hERG rescue -8, KCNQ1 block inactive and KCNK9 inh inactive.
Screening Cc1cccc(N2C(=O)CS/C2=N\NC(=O)c2ccc(Cl)cc2)c1C returned KCNK3 block inactive, KCC2 mod 3*, KCNQ1 act inactive, hERG rescue -1, KCNQ1 block inactive and KCNK9 inh inactive.
O=C(CSCc1ccc(Br)cc1)N=Nc1c(O)[nH]c2ccccc12 was read as KCNK3 block inactive, KCC2 mod 10*, KCNQ1 act inactive, hERG rescue -1, KCNQ1 block inactive and KCNK9 inh inactive.
O=C1NC(=O)/C(=C/c2ccc(-c3cccc([N+](=O)[O-])c3)o2)S1 was read as KCNK3 block inactive, KCNQ1 act inactive, hERG rescue -6, KCNQ1 block 12* and KCNK9 inh inactive.
`Cc1ccc(NC(=O)N(Cc2ccco2)Cc2cc3cc(C)cc(C)c3nc2Cl)cc1` gave KCNQ1 act inactive, hERG rescue -9, KCNQ1 block inactive and KCNK9 inh inactive.
For Cc1cc(C)c2ccc(N)nc2c1O the results were KCNK3 block inactive, KCC2 mod -0.4, KCNQ1 act inactive, hERG rescue -9, KCNQ1 block inactive and KCNK9 inh inactive.
`Cc1nnc(NC(=O)CN2CCN(Cc3ccc(F)cc3Cl)CC2)s1` gave KCNK3 block inactive, KCNQ1 act inactive, hERG rescue 6.3*, KCNQ1 block inactive and KCNK9 inh inactive.
Screening CCOC(=O)C1CCCN(C(=O)c2cc(S(=O)(=O)N3CCCCC3)ccc2Cl)C1 (centres undefined) returned KCNK3 block inactive, KCNQ1 act inactive, hERG rescue -14, KCNQ1 block inactive and KCNK9 inh inactive.
Screening COc1ccc(C2(c3ccc(OC)cc3)NC(=O)N(CC(=O)Nc3ccc(OC(F)F)cc3)C2=O)cc1 returned KCNK3 block inactive, KCNQ1 act inactive, hERG rescue -2, KCNQ1 block 9* and KCNK9 inh inactive.
Screening CCOc1ccc(N=C2SCCCN2C(=O)c2c(CC)noc2C)cc1 returned KCNK3 block inactive, KCNQ1 act inactive, hERG rescue -7, KCNQ1 block inactive and KCNK9 inh inactive.
Cc1nn(-c2ccc(Cl)cc2)c2sc(C(=O)c3c(N)n(C)c(=O)n(C)c3=O)cc12 was read as KCNK3 block inactive, KCC2 mod -2.5, KCNQ1 act inactive, hERG rescue 24*, KCNQ1 block inactive and KCNK9 inh inactive.
`O=C(N/N=C/c1ccccc1)c1[nH]c2ccc(Br)cc2c1-c1ccccc1` gave KCNK3 block inactive, KCC2 mod 1.2, KCNQ1 act inactive, hERG rescue -7, KCNQ1 block inactive and KCNK9 inh inactive.
Screening Fc1cccc(-c2oncc2-c2nnnn2-c2ccc(Cl)cc2)c1 returned KCNK3 block inactive, KCC2 mod -1.4, KCNQ1 act inactive, hERG rescue -20, KCNQ1 block inactive and KCNK9 inh inactive.
`O=C1NC[C@H](Cc2ccccc2)N(C[C@H]2CCCN2C[C@H](Cc2ccccc2)N2C[C@H](Cc3ccccc3)N(CC3CCCCCC3)C(=O)C2=O)C1=O` gave KCNK3 block -9*.
O=c1c2ccccc2c(C=NCc2ccccn2)c(O)n1-c1ccccc1Cl was read as KCNK3 block inactive, KCC2 mod -1.5, KCNQ1 act inactive, hERG rescue 8.0*, KCNQ1 block inactive and KCNK9 inh inactive.
For N#Cc1cnn(-c2ncnc3sc4c(c23)CCCC4)c1N the results were KCNK3 block inactive, KCC2 mod -0.81, KCNQ1 act inactive, hERG rescue 0, KCNQ1 block inactive and KCNK9 inh inactive.
For CCCC(=O)Nc1cccc(-c2nc3ccccc3o2)c1 the results were KCNK3 block inactive, KCNQ1 act inactive, hERG rescue -5, KCNQ1 block inactive and KCNK9 inh inactive.
Screening S=c1[nH]nc(-c2ccco2)n1/N=C/c1cccc(Cl)c1Cl returned KCNK3 block inactive, KCC2 mod 49*, KCNQ1 act 15*, hERG rescue 0, KCNQ1 block inactive and KCNK9 inh inactive.
Cc1ccc(-c2noc(COC(=O)c3ccco3)n2)cc1 was read as KCNK3 block inactive.
Screening Cc1ccc(-c2cc([C@H]3[C@@H]4C=CCC[C@@]4(C)C(=O)N3Cc3ccccc3)ccc2F)cc1 returned KCNK3 block inactive, KCC2 mod -0.0019, KCNQ1 act inactive, hERG rescue -9, KCNQ1 block inactive and KCNK9 inh inactive.
For Cc1ccc(OCCC(=O)OCC(=O)Nc2ccc(C)c(S(=O)(=O)N3CCOCC3)c2)cc1 the results were KCNK3 block inactive.
Screening CCOc1ccc(-n2c(=S)sc3c(=O)n(-c4ccccc4)c(SCC(=O)O)nc32)cc1 returned KCNK3 block inactive, KCNQ1 act inactive, hERG rescue -4, KCNQ1 block inactive and KCNK9 inh inactive.
`N#CC1=C(N)Oc2cc(O)c(Cl)cc2C1c1ccccc1F` (centres undefined) gave KCNK3 block inactive, KCNQ1 act inactive, hERG rescue -46, KCNQ1 block 14* and KCNK9 inh inactive.
